Each compound was assayed on Staphylococcus epidermidis (assay: Antimicrobial activity against extended spectrum beta-lactamases-producing methicillin-sensitive Staphylococcus epidermidis 10-15 after 18-24 hrs by two-fold serial dilution method).
Assay type: functional
Outline: (§1)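 Agar-medium twofold serial dilution against Gram-positive and Gram-negative strains; MIC taken as the lowest compound concentration giving complete inhibition of bacterial growth after incubation at 35 °C for 18-24 h.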

SMILES	MIC
CS(=O)(=O)O.NCC1CN(c2nc3c(cc2F)c(=O)c(C(=O)O)cn3C2CC2)C/C1=N\OCc1cc2c(cc1[N+](=O)[O-])OCO2 (racemic)	2 µg/mL

These compounds were tested on Klebsiella pneumoniae (assay: Antimicrobial activity against extended spectrum beta-lactamases-producing Klebsiella pneumoniae 10-1 after 18-24 hrs by two-fold serial dilution method).
Assay type: functional
Outline: as §1

SMILES	MIC
CS(=O)(=O)O.NCC1CN(c2nc3c(cc2F)c(=O)c(C(=O)O)cn3C2CC2)C/C1=N\OCc1cc2c(cc1[N+](=O)[O-])OCO2 (racemic)	> 128 µg/mL

These compounds were tested on Pseudomonas aeruginosa (assay: Antimicrobial activity against extended spectrum beta-lactamases-producing Pseudomonas aeruginosa 10-15 after 18-24 hrs by two-fold serial dilution method).
Assay type: functional
Outline: as §1

SMILES	MIC
CS(=O)(=O)O.NCC1CN(c2nc3c(cc2F)c(=O)c(C(=O)O)cn3C2CC2)C/C1=N\OCc1cc2c(cc1[N+](=O)[O-])OCO2 (racemic)	8 µg/mL

What follows are compounds tested on Enterococcus faecalis (assay: Antimicrobial activity against Enterococcus faecalis 10-7 after 18-24 hrs by two-fold serial dilution method).
Assay type: functional
Outline: as §1

SMILES	MIC
CS(=O)(=O)O.NCC1CN(c2nc3c(cc2F)c(=O)c(C(=O)O)cn3C2CC2)C/C1=N\OCc1cc2c(cc1[N+](=O)[O-])OCO2 (racemic)	8 µg/mL

What follows are compounds tested on Streptococcus pneumoniae (assay: Antimicrobial activity against extended spectrum beta-lactamases-producing Streptococcus pneumoniae 10-4 after 18-24 hrs by two-fold serial dilution method).
Assay type: functional
Outline: as §1

SMILES	MIC
CS(=O)(=O)O.NCC1CN(c2nc3c(cc2F)c(=O)c(C(=O)O)cn3C2CC2)C/C1=N\OCc1cc2c(cc1[N+](=O)[O-])OCO2 (racemic)	2 µg/mL

What follows are compounds tested on Staphylococcus aureus (assay: Antimicrobial activity against extended spectrum beta-lactamases-producing methicillin-sensitive Staphylococcus aureus 10-14 after 18-24 hrs by two-fold serial dilution method).
Assay type: functional
Outline: as §1

SMILES	MIC
CS(=O)(=O)O.NCC1CN(c2nc3c(cc2F)c(=O)c(C(=O)O)cn3C2CC2)C/C1=N\OCc1cc2c(cc1[N+](=O)[O-])OCO2 (racemic)	0.25 µg/mL

The compounds below were run on Klebsiella pneumoniae (assay: Antimicrobial activity against Klebsiella pneumoniae 10-2 after 18-24 hrs by two-fold serial dilution method).
Assay type: functional
Outline: as §1

SMILES	MIC
CS(=O)(=O)O.NCC1CN(c2nc3c(cc2F)c(=O)c(C(=O)O)cn3C2CC2)C/C1=N\OCc1cc2c(cc1[N+](=O)[O-])OCO2 (racemic)	> 128 µg/mL

What follows are compounds tested on Staphylococcus epidermidis (assay: Antimicrobial activity against extended spectrum beta-lactamases-producing methicillin-resistant Staphylococcus epidermidis 10-10 after 18-24 hrs by two-fold serial dilution method).
Assay type: functional
Outline: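 Agar twofold serial dilution MIC against clinical isolates. MIC was taken as the lowest concentration giving complete inhibition of bacterial growth after incubation at 35 °C for 18-24 h.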

SMILES	MIC
CS(=O)(=O)O.NCC1CN(c2nc3c(cc2F)c(=O)c(C(=O)O)cn3C2CC2)C/C1=N\OCc1cc2c(cc1[N+](=O)[O-])OCO2 (racemic)	2 µg/mL

What follows are compounds tested on Staphylococcus epidermidis (assay: Antimicrobial activity against extended spectrum beta-lactamases-producing methicillin-sensitive Staphylococcus epidermidis 10-11 after 18-24 hrs by two-fold serial dilution method).
Assay type: functional
Outline: as §1

SMILES	MIC
CS(=O)(=O)O.NCC1CN(c2nc3c(cc2F)c(=O)c(C(=O)O)cn3C2CC2)C/C1=N\OCc1cc2c(cc1[N+](=O)[O-])OCO2 (racemic)	0.25 µg/mL

The compounds below were run on Enterococcus faecalis (assay: Antimicrobial activity against Enterococcus faecalis 10-5 after 18-24 hrs by two-fold serial dilution method).
Assay type: functional
Outline: as §1

SMILES	MIC
CS(=O)(=O)O.NCC1CN(c2nc3c(cc2F)c(=O)c(C(=O)O)cn3C2CC2)C/C1=N\OCc1cc2c(cc1[N+](=O)[O-])OCO2 (racemic)	4 µg/mL

Each compound was assayed on Klebsiella pneumoniae (assay: Antimicrobial activity against extended spectrum beta-lactamases-producing Klebsiella pneumoniae 10-3 after 18-24 hrs by two-fold serial dilution method).
Assay type: functional
Outline: as §1

SMILES	MIC
CS(=O)(=O)O.NCC1CN(c2nc3c(cc2F)c(=O)c(C(=O)O)cn3C2CC2)C/C1=N\OCc1cc2c(cc1[N+](=O)[O-])OCO2 (racemic)	> 128 µg/mL

The compounds below were run on Escherichia coli (assay: Antimicrobial activity against extended spectrum beta-lactamases-producing Escherichia coli 10-2 after 18-24 hrs by two-fold serial dilution method).
Assay type: functional
Outline: as §1

SMILES	MIC
CS(=O)(=O)O.NCC1CN(c2nc3c(cc2F)c(=O)c(C(=O)O)cn3C2CC2)C/C1=N\OCc1cc2c(cc1[N+](=O)[O-])OCO2 (racemic)	> 128 µg/mL

These compounds were tested on Pseudomonas aeruginosa (assay: Antimicrobial activity against extended spectrum beta-lactamases-producing Pseudomonas aeruginosa 10-18 after 18-24 hrs by two-fold serial dilution method).
Assay type: functional
Outline: as §1

SMILES	MIC
CS(=O)(=O)O.NCC1CN(c2nc3c(cc2F)c(=O)c(C(=O)O)cn3C2CC2)C/C1=N\OCc1cc2c(cc1[N+](=O)[O-])OCO2 (racemic)	4 µg/mL

What follows are compounds tested on Escherichia coli (assay: Antimicrobial activity against Escherichia coli 10-2 after 18-24 hrs by two-fold serial dilution method).
Assay type: functional
Outline: as §1

SMILES	MIC
CS(=O)(=O)O.NCC1CN(c2nc3c(cc2F)c(=O)c(C(=O)O)cn3C2CC2)C/C1=N\OCc1cc2c(cc1[N+](=O)[O-])OCO2 (racemic)	8 µg/mL

These compounds were tested on Staphylococcus aureus (assay: Antimicrobial activity against Staphylococcus aureus ATCC […] after 18-24 hrs by two-fold serial dilution method).
Assay type: functional
Outline: as §1

SMILES	MIC
CS(=O)(=O)O.NCC1CN(c2nc3c(cc2F)c(=O)c(C(=O)O)cn3C2CC2)C/C1=N\OCc1cc2c(cc1[N+](=O)[O-])OCO2 (racemic)	0.008 µg/mL

These compounds were tested on Enterococcus faecium (assay: Antimicrobial activity against Enterococcus faecium 10-5 after 18-24 hrs by two-fold serial dilution method).
Assay type: functional
Outline: as §1

SMILES	MIC
CS(=O)(=O)O.NCC1CN(c2nc3c(cc2F)c(=O)c(C(=O)O)cn3C2CC2)C/C1=N\OCc1cc2c(cc1[N+](=O)[O-])OCO2 (racemic)	16 µg/mL

What follows are compounds tested on Escherichia coli (assay: Antimicrobial activity against extended spectrum beta-lactamases-producing Escherichia coli 10-4 after 18-24 hrs by two-fold serial dilution method).
Assay type: functional
Outline: as §1

SMILES	MIC
CS(=O)(=O)O.NCC1CN(c2nc3c(cc2F)c(=O)c(C(=O)O)cn3C2CC2)C/C1=N\OCc1cc2c(cc1[N+](=O)[O-])OCO2 (racemic)	8 µg/mL

The compounds below were run on Klebsiella pneumoniae (assay: Antimicrobial activity against Klebsiella pneumoniae 10-3 after 18-24 hrs by two-fold serial dilution method).
Assay type: functional
Outline: as §1

SMILES	MIC
CS(=O)(=O)O.NCC1CN(c2nc3c(cc2F)c(=O)c(C(=O)O)cn3C2CC2)C/C1=N\OCc1cc2c(cc1[N+](=O)[O-])OCO2 (racemic)	8 µg/mL

Reference: ChEMBL document CHEMBL2062435, “Synthesis and in vitro antibacterial activity of gemifloxacin derivatives containing a substituted benzyloxime moiety” (2012)
